According to the array DNA melting data of Ke et al. (doi:10.1101/2024.01.08.574731):

Tests used:
[1] = folding enthalpy; higher = less favourable; fluorescence melt of hairpins on a sequencing array, two-state fit; details: sodium 0.088 M
Summary of the method: (§1)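 Folding enthalpy and melting temperature come from bootstrapped two-state fits to Cy3 fluorescence of library hairpins carrying annealed Cy3 and quencher oligos on a sequenced MiSeq flow cell. Imaging was done in 50 mM Na-HEPES pH 8.0, 25 mM NaCl, stepping by 2.5 °C up to 60 °C, and signals were normalised to pre-quench Cy3 and to control constructs. Results of four replicates were combined by inverse variance, and fitted temperatures were raised by 9.35 °C to match UV melts.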

[2] = melting temperature; fluorescence melt of hairpins on a sequencing array, two-state fit, raised by 9.35 °C to match UV melts; details: sodium 0.088 M
Summary of the method: as §1

Row | Sequence | folding enthalpy [1] [kcal/mol] | Tm [2] [°C]
1 | GATTGCGAAAGCATGATC ((((((....)))..))) | -11.6 | 36.3
2 | GATTGGCCGAAAGGCATC (((..(((....)))))) | -9.53 | 28.5
3 | GATTGGCGAAAGCCGATC (((.(((....))).))) | -25.8 | 56.8
4 | GATTGGGGAAACCCGATC (((.(((....))).))) | -35 | 48.8
5 | GATTGGGGAAACCTAATC ((((.((....)).)))) | -29.3 | 37.5
6 | GATTGTACGAAAGTAATC (((..(((....)))))) | -18.7 | 28.1
7 | GATTGTGCGAAAGCAATC (((..(((....)))))) | -12.8 | 34
8 | GATTGTGGAAACACAGTC ((.((((....)))).)) | -26.4 | 42.6
9 | GATTTAGGAAACTAGATC (((.(((....))).))) | -27.5 | 28.3
10 | GATTTCCGAAAGGAATC (((.(((....)))))) | -16.4 | 42.9
11 | GATTTCCGAAAGGATATC (((.(((....))).))) | -24.6 | 42
12 | GATTTCGGAAACGAAATC (((((((....))))))) | -41.2 | 58.1
13 | GATTTGCCGAAAGGCATC (((..(((....)))))) | -5.81 | 21.9
14 | GATTTGCGAAAGCACATC (((.(((....))).))) | -19.9 | 43.9
15 | GATTTGGGAAACCAAACC (.(((((....))))).) | -19.4 | 34
16 | GATTTGGGAAACCGAATC ((((.((....)).)))) | -31.1 | 44.5
17 | GATTTTGAAAAAAATC ((((((....)))))) | -23.7 | 40.7
18 | GATTTTGGAAACAAGATC (((.(((....))).))) | -22.4 | 33.6
19 | GCAAAAACGAAAGTTTGC (((..(((....)))))) | -26 | 43.2
20 | GCAAAACGAAAGTTTGC (((.(((....)))))) | -30.6 | 50.8
21 | GCAAAAGCGAAAGCTTGC (((..(((....)))))) | -18.3 | 51.4
22 | GCAAAAGGAAACCTTTGC (((((.(....).))))) | -30.4 | 39.6
23 | GCAAAAGGAAACTCTTGC ((((.((....)).)))) | -10.8 | 27.4

Row | Sequence | folding enthalpy [1] [kcal/mol] | Tm [2] [°C]
24 | GCAAAAGGAAACTTTCGC ((.((((....)))).)) | -20.5 | 31.8
25 | GCAAAAGGAAACTTTTGC (((((((....))))))) | -45 | 56.5
26 | GCAAACGAAAGTTACTGC ((((((....)))..))) | -13.3 | 27.3
27 | GCAAACGAAAGTTATTGC ((((((....)))..))) | -18.5 | 31.7
28 | GCAAAGAAATTTGC (((((....))))) | -19.4 | 38.9
29 | GCAAAGACGAAAGTCTGC (((..(((....)))))) | -15.7 | 50.2
30 | GCAAAGCGAAAGCATAGC ((.(.((....)).).)) | -9.41 | 33.4
31 | GCAAAGCGAAAGCATCGC ((.(.((....)).).)) | -10.8 | 35.4
32 | GCAAAGCGAAAGCTCCGC ((..(((....)))..)) | -11.4 | 29
33 | GCAAAGCGAAAGCTCTGC (((.(((....))).))) | -31.1 | 47
34 | GCAAAGCGAAAGCTGTGC (((.(((....))).))) | -41.6 | 54.4
35 | GCAAAGCGAAAGCTTGGC ((.((((....)))).)) | -38.7 | 62.9
36 | GCAAAGGCGAAAGCCTGC (((..(((....)))))) | -14.9 | 54.6
37 | GCAAAGGGAAACTTTTGC (((((.(....).))))) | -26.8 | 41
38 | GCAAATCGAAAGATGTGC (((.(((....))).))) | -28.3 | 48.8
39 | GCAACACGAAAGTGTGC (((.(((....)))))) | -19 | 60.2
40 | GCAACAGAAATGTTGC ((((((....)))))) | -40.1 | 56.6
41 | GCAACCGAAAGGTACTGC ((((((....)))..))) | -13.9 | 33.5
42 | GCAACCGAAAGGTATGC ((((((....))).))) | -26.4 | 50.3
43 | GCAACCGAAAGGTCATGC ((((((....)))..))) | -13 | 32.3
44 | GCAACCGAAAGGTCCTGC ((((((....)))..))) | -9.82 | 27.9
45 | GCAACCGAAAGGTGATGC ((((((....)))..))) | -18.5 | 43.2
46 | GCAACCGAAAGGTTGTGC ((((((....)))..))) | -20.5 | 65.7

Row | Sequence | folding enthalpy [1] [kcal/mol] | Tm [2] [°C]
47 | GCAACCGGAAACGGCTGC (((.(((....))).))) | -40.9 | 53
48 | GCAACCGGAAACGGTTAC (.(((((....))))).) | -12.4 | 41.2
49 | GCAACGCGAAAGCAATGC (((..((....))..))) | -11.1 | 40.6
50 | GCAACGCGAAAGCAGTGC (((..((....))..))) | -13.3 | 52.1
51 | GCAACGCGAAAGCATAGC ((.(.((....)).).)) | -9.72 | 37.5
52 | GCAACGCGAAAGCATTGC ((((.((....)).)))) | -27.3 | 59.7
53 | GCAACGCGAAAGCGAAGC ((..(((....)))..)) | -12.9 | 44.9
54 | GCAACGCGAAAGCGCTGC (((.(((....))).))) | -37.9 | 57.8
55 | GCAACGCGAAAGCGGAGC ((..(((....)))..)) | -24.5 | 63.9
56 | GCAACGCGAAAGCGGCGC ((..(((....)))..)) | -26.6 | 66.7
57 | GCAACGCGAAAGCGTAGC ((.((((....)))).)) | -17.6 | 61.9
58 | GCAACGCGAAAGCTTTGC ((((.((....)).)))) | -27.4 | 55.5
59 | GCAACGGAAACGTTGC ((((((....)))))) | -32.6 | 68.3
60 | GCAACGGGAAACCGCTAC (.(.(((....))).).) | -9.4 | 28.3
61 | GCAACGGGAAACCGTCAC (..((((....))))..) | -11.2 | 27.1
62 | GCAACGGGAAACTGTTGC (((((.(....).))))) | -40.8 | 55.6
63 | GCAACTCGAAAGAGGTGC (((.(((....))).))) | -40.6 | 65.5
64 | GCAACTGGAAACAGTTAC (.(((((....))))).) | -14.5 | 36.3
65 | GCAAGACCGAAAGGTTGC (((..(((....)))))) | -22.6 | 48.2
66 | GCAAGACGAAAGTCTGC (((.(((....)))))) | -26.7 | 57.7
67 | GCAAGATCGAAAGATTGC (((..(((....)))))) | -21.3 | 38
68 | GCAAGCCGAAAGGCATGC (((.(((....))).))) | -24.9 | 64
69 | GCAAGCGAAAGCTCTTGC ((((((....)))..))) | -16.1 | 43.6

Row | Sequence | folding enthalpy [1] [kcal/mol] | Tm [2] [°C]
70 | GCAAGCGAAAGCTTTGC ((((((....))).))) | -21 | 53.7
71 | GCAAGCGGAAACACTTGC (((((.(....).))))) | -46.6 | 48.3
72 | GCAAGCGGAAACGCTCAC (..((((....))))..) | -9.17 | 30.5
73 | GCAAGCGGAAACGCTTAC (.(((((....))))).) | -13.4 | 41.2
74 | GCAAGGAAACTTGC (((((....))))) | -26.6 | 53.3
75 | GCAAGGCGAAAGCAATGC (((..((....))..))) | -16 | 41.3
76 | GCAAGGCGAAAGCACTGC (((..((....))..))) | -19.7 | 46.7
77 | GCAAGGCGAAAGCATGGC ((.(.((....)).).)) | -18 | 47.8
78 | GCAAGGCGAAAGCCAAGC ((..(((....)))..)) | -13.8 | 50.1
79 | GCAAGGCGAAAGCCACGC ((..(((....)))..)) | -14.6 | 47.1
80 | GCAAGGCGAAAGCCGGGC ((..(((....)))..)) | -20.9 | 65.5
81 | GCAAGGCGAAAGCGATGC (((..((....))..))) | -11.4 | 53.4
82 | GCAAGGCGAAAGCGCTGC (((..((....))..))) | -17.3 | 50.2
83 | GCAAGGCGAAAGCGTGGC ((.(.((....)).).)) | -20.2 | 46.9
84 | GCAAGGGGAAACCCTTGC (((((((....))))))) | -38.3 | 68.3
85 | GCAAGGTCGAAAGACTGC (((..(((....)))))) | -19.1 | 40.5
86 | GCAAGTCGAAAGACGTGC (((.(((....))).))) | -39.8 | 55.8
87 | GCAATAACGAAAGTTTGC (((..(((....)))))) | -26 | 41.3
88 | GCAATACCGAAAGGTTGC (((..(((....)))))) | -21.6 | 45.5
89 | GCAATACGAAAGTAGTGC (((.(((....))).))) | -43.8 | 54.7
90 | GCAATAGAAATATTGC ((((((....)))))) | -26.5 | 46.4
91 | GCAATCCGAAAGGAATGC (((.(((....))).))) | -34.5 | 54.5
